The list is not random: actives were taken first. Their share in the collection is about 3%.
TRPC4 act: opens the mouse TRPC4 cation channel; B-score at 10 µM; Q9QUQ5; HEK293 TRPC4beta/mu-opioid, Fluo4 calcium fluorescence; active compounds read high; hit rate 0.49% among 310,000;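 active = B-score above 5 SD of library B-scores, and initial fluorescence ratio not above library mean plus 5 SD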;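 also: positive B-score marks a calcium rise read as TRPC4 activation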
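Technique: kinetic Fluo4 calcium fluorescence; Test system: TRPC4beta and mu-opioid receptor HEK293 stable cells; Measure: B-scored integrated calcium fluorescence ratio; Benchmarks: low control buffer alone, high control maximal DAMGO; Schedule: 45 min room-temperature Fluo4 loading, 110 s read.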
TRPC6 inh: inhibitors of mouse TRPC6 channel. Q61143. HEK293-TRPC6, membrane potential dye, ACh-evoked depolarization; active compounds read low. B-score at 10 µM. hit rate 1.1% among 310,000. AID 2553;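 active = B-score under library mean minus 3 SD, initial fluorescence not abnormally high, positive integrated signal ratio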;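 also: B-score derived from integrated fluorescence ratio over the kinetic read; more negative B-score means stronger inhibition of depolarization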
Target sequence (Q61143 whole entry, looked up): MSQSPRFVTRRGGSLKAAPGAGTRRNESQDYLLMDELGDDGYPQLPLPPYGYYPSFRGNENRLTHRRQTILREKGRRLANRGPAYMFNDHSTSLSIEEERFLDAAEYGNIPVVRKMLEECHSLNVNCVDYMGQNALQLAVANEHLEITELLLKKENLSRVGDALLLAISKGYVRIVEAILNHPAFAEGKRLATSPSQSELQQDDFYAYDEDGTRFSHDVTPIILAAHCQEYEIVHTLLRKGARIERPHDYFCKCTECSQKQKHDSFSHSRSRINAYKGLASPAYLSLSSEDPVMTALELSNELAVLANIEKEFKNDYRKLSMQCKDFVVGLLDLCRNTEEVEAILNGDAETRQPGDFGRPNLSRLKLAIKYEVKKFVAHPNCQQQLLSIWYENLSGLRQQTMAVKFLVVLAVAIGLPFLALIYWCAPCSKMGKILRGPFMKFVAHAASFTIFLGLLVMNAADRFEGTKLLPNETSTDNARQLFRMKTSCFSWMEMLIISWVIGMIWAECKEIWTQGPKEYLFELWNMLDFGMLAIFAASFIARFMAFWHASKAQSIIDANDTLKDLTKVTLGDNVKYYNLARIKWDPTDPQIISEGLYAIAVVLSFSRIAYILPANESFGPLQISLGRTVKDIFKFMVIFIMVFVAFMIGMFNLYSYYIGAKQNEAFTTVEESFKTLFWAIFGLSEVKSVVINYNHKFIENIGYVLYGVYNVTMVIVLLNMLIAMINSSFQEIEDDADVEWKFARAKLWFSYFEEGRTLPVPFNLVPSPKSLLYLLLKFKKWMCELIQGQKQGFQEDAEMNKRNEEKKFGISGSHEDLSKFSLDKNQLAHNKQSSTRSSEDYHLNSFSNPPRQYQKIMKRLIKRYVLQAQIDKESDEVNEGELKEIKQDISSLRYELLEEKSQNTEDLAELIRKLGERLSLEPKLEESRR
Kir21 inh: blocks the mouse Kir2.1 inward-rectifier potassium channel | B-score at 10 µM | AID 1672 | P35561 | hit rate 0.85% among 310,000 | HEK293-Kir2.1, FluxOR thallium flux fluorescence; active compounds read low;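 active = fluorescence ratio B-score at or below minus 3 SD of library scores, with starting-brightness B-score within 2 SD, cut at about -4.2 in these data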;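 also: channel flux triggered by added potassium and thallium sulfate stimulus; B-score of peak minus minimum fluorescence over baseline after thallium stimulus; more negative B-score means stronger Kir2.1 block with less thallium influx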
TRPC4 potent: TRPC4 (mouse) allosteric potentiation; AID 2227; B-score at 10 µM; HEK293 TRPC4beta/mu-opioid, DAMGO EC20, Fluo-4 Ca2+ flux; active compounds read high; hit rate 0.42% among 310,000; Q9QUQ5;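 active = B-score of calcium response area above 5 SD of library B-scores, with initial fluorescence ratio within 5 SD of library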;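 also: B-score of integrated fluorescence ratio over time as area under calcium response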
TRPC4 block: TRPC4 (mouse) channel inhibition; Q9QUQ5; HEK293 TRPC4beta/mu-opioid, DAMGO-evoked Fluo4 calcium flux; active compounds read low; B-score at 10 µM; hit rate 0.39% among 300,000; AID 2247;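 active = B-score over 3 SD under the library average, no early fluorescence shift, positive overall ratio signal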
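material = TRPC4beta/mu-opioid receptor HEK293 cell line | probe or stimulus = sequential submaximal and maximal DAMGO stimulation | compound dosing = one concentration per compound | measured by = Fluo4 Ca2+ flux fluorescence | evaluation = integrated fluorescence ratio relative to baseline, converted to per-well B score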
TRPC6 activator: mouse TRPC6 channel activation; Q61143; HEK293-TRPC6 membrane potential dye fluorescence; active compounds read high; B-score at 10 µM; hit rate 0.13% among 310,000; AID 2550;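 active = B-score of the integrated fluorescence ratio above library mean plus 3 SD, and starting fluorescence ratio within library mean plus 5 SD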;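 also: higher score means more depolarization so channel activation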
TRPC4 sel inh 2: second check of whether TRPC6 inhibitors also affect mouse TRPC4; shares compounds with TRPC6 inh; HEK293 TRPC4/MOR, membrane potential dye fluorescence; channel activated by saturating DAMGO dose; inhibition, % at 10 µM; hit rate 42% among 920; AID 2776;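 active = compounds whose fluorescence signal differed from control wells by over 3 SD, either direction, in both duplicate plates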
TRPC4 spec: mouse TRPC4 off-target activity of TRPC6 inhibitors; shares compounds with TRPC6 inh; AID 2777; hit rate 61% among 920; HEK293 TRPC4/mu-opioid, membrane potential fluorescence; activity change, negative = inhibition, % at 10 µM;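 active = rise or fall in signal beyond 3 SD of buffer-only wells in both replicate plates, either sign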;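 also: integrated kinetic ratio of fluorescence range over baseline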
HEK293 MPD ctr 2-1: second counter-screen for TRPC6 inhibitors: parental HEK293 cells; shares compounds with TRPC6 inh; parental HEK293 membrane potential dye fluorescence; maximal acetylcholine challenge after compound addition; signal change vs control, % at 10 µM; hit rate 31% among 920;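 active = membrane potential signal moving either way by over 3 SD of the maximum-effect control, in both duplicate plates, meaning non-specific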
HEK293 MPD ctr-1: parental HEK293 nonspecific activity of TRPC6 inhibitors; shares compounds with TRPC6 inh; parental HEK293 membrane potential dye fluorescence; membrane potential signal change, % at 10 µM; hit rate 60% among 920; AID 2780;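 active = membrane potential signal shifting up or down by more than 3 SD of buffer-only wells, on both duplicate plates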
HEK293 MPD ctr-2: counter-screen for TRPC6 modulators: effect in parental HEK293 cells; hit rate 51% among 2,400; AID 488924; shares compounds with TRPC6 inh; membrane potential signal change, % at 10 µM; membrane potential dye fluorescence;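 active = membrane potential signal moves up or down beyond 5 SD from buffer-only wells, on both duplicate plates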
HEK293 MPD ctr 2-2: parental HEK293 nonspecific activity of TRPC6 modulators, second screen. shares compounds with TRPC6 inh. membrane potential dye fluorescence; after compound, maximal acetylcholine stimulation. hit rate 14% among 2,400. inhibition, % at 10 µM. AID 488926;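 active = membrane potential signal drops by more than 5 SD from the mean control signal, in both duplicate plates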;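 also: plate controls were acetylcholine ECmax control wells for no effect and buffer only wells for full effect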
TRPC4 ctr mod: mouse TRPC4 off-target activity of TRPC6 modulators. shares compounds with TRPC6 inh. AID 488927. HEK293 TRPC4/mu-opioid, membrane potential fluorescence. hit rate 69% among 2,400. percent change from control (negative = decrease, positive = increase), % at 10 µM;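 active = membrane potential signal moved up or down beyond 5 SD of buffer control wells, in both duplicate plates, actives on both sides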;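 also: plate controls were assay buffer wells for no effect and DAMGO maximal-effect wells for full effect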
TRPC4 ctr inh 2: second check of whether TRPC6 modulators also affect mouse TRPC4; AID 488928; shares compounds with TRPC6 inh; HEK293 TRPC4/mu-opioid, membrane potential dye fluorescence; stimulated with maximal-effect DAMGO; inhibition, % at 10 µM; hit rate 55% among 2,400;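 active = drop in membrane potential signal beyond 5 SD of the control wells in both duplicate plates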;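 also: TRPC4 counter screen for TRPC6 hits run under conditions tuned for TRPC6 not TRPC4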
TRPC6 block conf: confirmation of mouse TRPC6 inhibitors; hit rate 43% among 3,300; shares compounds with TRPC6 inh; inhibition, % at 10 µM; HEK293-TRPC6, membrane potential dye, ACh-evoked depolarization;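 active = fluorescence ratio falls more than 5 SD below the full-stimulation control mean, in both duplicate runs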;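 also: integrated fluorescence ratio of peak minus minimum over baseline after agonist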
TRPC6 act confirm: confirmation of mouse TRPC6 activators; activation, % at 10 µM; HEK293-TRPC6 membrane potential dye fluorescence, FDSS; hit rate 11% among 2,800; shares compounds with TRPC6 inh;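 active = ratio signal rise beyond 5 SD above unstimulated control wells' mean, seen in both duplicate runs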;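 also: plate controls were buffer EC0 wells for no effect and acetylcholine ECmax response for full effect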
* hit, by the source's call; i = inactive; x = no result shown.

SMILES | TRPC4 act | TRPC6 inh | Kir21 inh | TRPC4 potent | TRPC4 block | TRPC6 activator | TRPC4 sel inh 2 | TRPC4 spec | HEK293 MPD ctr 2-1 | HEK293 MPD ctr-1 | HEK293 MPD ctr-2 | HEK293 MPD ctr 2-2 | TRPC4 ctr mod | TRPC4 ctr inh 2 | TRPC6 block conf | TRPC6 act confirm
CS/C(=N\S(=O)(=O)c1cccs1)Nc1ccc(Br)cc1F | i | i | -1 | i | i | i | x | x | x | x | x | x | x | x | x | x
CCc1nn2c(=O)cc(COc3ccc(/C=C4\C(=N)N5N=C(C)SC5=NC4=O)cc3)nc2s1 | i | i | 0.79 | i | i | 13* | x | x | x | x | 228%* | i | 40%* | i | i | 88%*
CCCCN(C)CCNC(=O)c1nn(-c2ccc(OC)cc2)c(=O)c2c1c1ccccc1n2C | i | -5.7* | -0.97 | i | i | i | x | x | x | x | i | i | -16%* | 68%* | i | i
CSc1nnc(C)c(/C=C/Nc2ccc(Cl)cc2)n1 | i | i | -2.9 | i | i | 14* | x | x | x | x | 214%* | i | 36%* | i | i | 36%*
CC(=O)c1ccc(Nc2nc(C)cc(C)n2)cc1 | i | i | 0.59 | i | i | i | x | x | x | x | x | x | x | x | x | x
C=C(C)Cc1c(C)c(C#N)c2nc3ccccc3n2c1NCCCN(C)C | i | -7.2* | -2.1 | i | i | i | 48%* | -16%* | i | -354%* | x | x | x | x | i | i
CCOC(=O)c1cc2sccc2n1CCCN1C(=O)c2ccccc2C1=O | i | i | -0.27 | i | i | i | x | x | x | x | x | x | x | x | x | x
NCCCCCc1nnc(SCc2ccc(Cl)cc2Cl)o1 | i | -6.2* | -1.7 | i | i | i | x | x | x | x | i | i | 14%* | 53%* | i | x
Cc1c(Cl)cccc1NC(=O)CNCc1ccccc1F | i | -5.3* | -0.01 | i | i | i | x | x | x | x | i | i | 18%* | i | i | x
N#C/C(=C/c1ccc(N2CCOCC2)o1)c1ccc(Br)cc1 | i | i | 0.05 | i | i | 25* | x | x | x | x | 568%* | i | 152%* | i | i | 116%*
Cc1nc(N/N=C/c2ccc(Br)cc2)cc(N2CCOCC2)n1 | i | i | 0 | i | i | i | x | x | x | x | x | x | x | x | x | x
Cc1cccc(NC(=O)COc2ccccc2C(=O)NC(C)c2ccccc2)c1 (stereo not drawn) | i | i | 0.02 | i | i | i | x | x | x | x | x | x | x | x | x | x
CNC(=O)c1cc2c(=O)n3cccc(C)c3nc2n(C(C)C)c1=N | i | -12* | -1.5 | i | i | i | x | x | x | x | -209%* | 121%* | -40%* | 66%* | 82%* | i
CCN(CC)CC#CCOC(=O)C(O)(c1ccccc1)C1CCCCC1 (stereo not drawn) | i | -6.4* | -1.1 | i | i | i | x | x | x | x | 121%* | 97%* | 26%* | i | 81%* | x
CCOC(=O)c1ccc2c(c1)n(CCCS(=O)(=O)[O-])c(/C=C/c1ccc(Cl)cc1)[n+]2CC | i | -7.4* | 0 | i | i | i | x | x | x | x | -333%* | i | -60%* | 61%* | 58%* | i
COC(=O)c1cncc(C)c1 | i | i | -1.5 | i | i | i | x | x | x | x | x | x | x | x | x | x
CC(=O)N1CC(C)Oc2ccc(S(=O)(=O)Nc3ccc(Cl)cn3)cc21 (stereo not drawn) | i | i | -0.77 | i | i | i | x | x | x | x | x | x | x | x | x | x
O=C(c1ccc(Cl)s1)N1CCN(C23CC4CC(CC(C4)C2)C3)CC1 | i | i | 0.19 | i | i | i | x | x | x | x | x | x | x | x | x | x
COc1ccc(C2N(c3ccccc3)CCN2c2ccccc2)cc1O | i | i | -2.4 | i | i | i | x | x | x | x | x | x | x | x | x | x
CN(C)CCN(C(=O)c1ccco1)c1nc2cc3c(cc2s1)OCCO3 | i | -5.3* | 0.68 | i | i | i | x | x | x | x | -136%* | i | -40%* | 88%* | 60%* | i
CCCn1c2c(c(=N)c3c1CCC3)CCC2 | i | -8.1* | -0.22 | i | i | i | 78%* | -28%* | 12%* | -578%* | x | x | x | x | i | i
Clc1ccc2c(N3CCOCC3)ccnc2c1 | i | i | -0.99 | i | i | i | x | x | x | x | x | x | x | x | x | x
CCN(CC)CCCNC(=O)c1cc(-c2ccc(Cl)c(Cl)c2)on1 | i | -6.4* | -2 | i | i | i | x | x | x | x | 149%* | i | 26%* | 54%* | i | x
COc1ccc(-c2nc(C#N)c(NCCCn3ccnc3)o2)cc1OC | i | i | -0.22 | i | i | i | x | x | x | x | x | x | x | x | x | x
COc1ccc(S(=O)(=O)N2CCCCC2)cc1NC(=O)C1COc2ccccc2O1 (stereo not drawn) | i | i | 0.67 | i | i | i | x | x | x | x | x | x | x | x | x | x
CC(C)C[C@H](NC(=O)c1[nH]cnc1C(=O)N[C@@H](C)C(=O)OCc1ccccc1)C(=O)OC(C)(C)C | i | -5.8* | -0.96 | i | i | i | x | x | x | x | i | i | i | i | i | i
